According to ChEMBL document CHEMBL1130180, “17-Imidazolyl, pyrazolyl, and isoxazolyl androstene derivatives. Novel steroidal inhibitors of human cytochrome C17,20-lyase (P450(17 alpha)” (J Med Chem, 1997):

What was measured:
[1] = target: T1, Steroid 17-alpha-hydroxylase/17,20 lyase (Homo sapiens, UniProt P05093); assay: Inhibition of human testicular microsomal Cytochrome P450 17A1
T1 sequence (P05093 whole entry): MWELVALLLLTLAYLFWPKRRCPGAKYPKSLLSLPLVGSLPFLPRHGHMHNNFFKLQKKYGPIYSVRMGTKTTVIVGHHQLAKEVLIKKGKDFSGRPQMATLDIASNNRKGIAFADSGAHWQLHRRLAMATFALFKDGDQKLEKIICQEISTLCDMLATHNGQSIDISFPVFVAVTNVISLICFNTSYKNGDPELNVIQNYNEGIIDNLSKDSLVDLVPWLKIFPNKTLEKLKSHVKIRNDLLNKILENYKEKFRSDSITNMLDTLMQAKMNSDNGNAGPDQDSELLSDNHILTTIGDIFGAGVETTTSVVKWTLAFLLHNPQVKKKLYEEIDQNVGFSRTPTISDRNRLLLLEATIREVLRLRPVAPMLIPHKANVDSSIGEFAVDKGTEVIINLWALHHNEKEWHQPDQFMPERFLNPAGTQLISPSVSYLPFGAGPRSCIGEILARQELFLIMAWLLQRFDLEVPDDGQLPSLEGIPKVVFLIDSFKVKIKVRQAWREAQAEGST
In short: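 Human testis microsomes (orchidectomy tissue from untreated prostate cancer patients, stored at -70 °C, diluted in 0.1 M phosphate buffer). Radiometric: 10 μM [21-3H]-17α-hydroxypregnenolone, NADPH-generating system, pH 7.4, 10 min preincubation, then ~90 µg protein for 60 min under O2 at 34 °C. [3H]acetic acid measured in aqueous phase after chloroform extraction and charcoal. IC50 from log-log regression; six concentrations.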

[2] = target: T2, Steroid 17-alpha-hydroxylase/17,20 lyase (Rattus norvegicus, UniProt P11715); assay: Percent inhibition of rat testicular microsomal Cytochrome P450 17A1; design: concentration or dose not given beside the values
T2 sequence (P11715 whole entry): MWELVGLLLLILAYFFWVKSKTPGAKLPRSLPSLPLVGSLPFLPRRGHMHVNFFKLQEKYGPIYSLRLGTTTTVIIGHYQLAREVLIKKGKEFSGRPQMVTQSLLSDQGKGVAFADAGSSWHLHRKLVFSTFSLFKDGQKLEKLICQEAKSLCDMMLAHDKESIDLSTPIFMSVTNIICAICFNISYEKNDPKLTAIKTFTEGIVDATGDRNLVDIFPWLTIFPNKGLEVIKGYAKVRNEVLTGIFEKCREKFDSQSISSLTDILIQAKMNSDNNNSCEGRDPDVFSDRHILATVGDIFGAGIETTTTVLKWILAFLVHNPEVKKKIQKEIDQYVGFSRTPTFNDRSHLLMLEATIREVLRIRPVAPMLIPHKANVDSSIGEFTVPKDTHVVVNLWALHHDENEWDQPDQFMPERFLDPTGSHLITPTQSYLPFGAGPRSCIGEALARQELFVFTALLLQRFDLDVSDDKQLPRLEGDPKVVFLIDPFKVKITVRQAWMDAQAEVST
In short: (§1)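 Single-concentration screen at 1500 nM using adult Sprague-Dawley rat testis microsomes. Incubation: 10 μM [21-3H]-17α-hydroxypregnenolone with NADPH-generating system, pH 7.4, 60 min, 34 °C, under O2. Percent inhibition was read from tritiated acetic acid in the aqueous phase after chloroform extraction of steroids.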

[3] = target: T2, Steroid 17-alpha-hydroxylase/17,20 lyase; assay: Inhibition of rat testicular microsomal Cytochrome P450 17A1
In short: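 Adult Sprague-Dawley rat (200-250 g) testicular microsomes, about 90 µg protein. [21-3H]-17α-hydroxypregnenolone was used at 10 µM total. Cofactors were NADP 65 µM, glucose 6-phosphate 0.71 mM and G6PDH 0.13 IU in phosphate buffer pH 7.4. Compounds were preincubated 10 min, then reacted 60 min under O2 at 34 °C. Released [3H]acetic acid was counted after chloroform extraction and charcoal treatment.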

[4] = target: T1, Steroid 17-alpha-hydroxylase/17,20 lyase; assay: Percent inhibition of human testicular microsomal Cytochrome P450 17A1; design: concentration or dose not given beside the values
In short: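 Human testis microsomes were incubated 60 min at 34 °C under O2 with 10 μM [21-3H]-17α-hydroxypregnenolone and NADPH-generating system (pH 7.4). Test compound was present at a single 150 or 400 nM. Inhibition was read from [3H]acetic acid released to the aqueous phase after chloroform extraction.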

[5] = target: T2, Steroid 17-alpha-hydroxylase/17,20 lyase; assay: Percent inhibition of rat testicular microsomal Cytochrome P450 17A1; No Inhibition; in short: as §1

Row | Structure (SMILES) | IC50 [1] [nM] | Inhibition [2] [%] | Conc [1] [nM] | IC50 [3] [nM] | Inhibition [4] [%] | Inhibition [5]
1 | CC(C1N=CC=N1)[C@H]1CCC2C3CCC4=CC(=O)CC[C@]4(C)C3CC[C@@]21C (some centres not stated) | > 30000 |  |  |  |  | 
2 | C[C@]12CCC3C(CC=C4CC(O)CC[C@@]43C)C1CCC2c1ccon1 (some centres not stated) | 1110 | 54 |  |  |  | 
3 | C[C@]12CCC(=O)C=C1CCC1C2CC[C@@]2(C)C1CC[C@@H]2C1N=CC=N1 (some centres not stated) |  | 25 | 400 |  |  | 
4 | C[C@]12CCC(=O)C=C1CCC1C2CC[C@]2(C)C(c3ccn[nH]3)=CCC12 (some centres not stated) | 59 |  |  | 76 |  | 
5 | C[C@]12CCC3C(CC=C4CC(O)CC[C@@]43C)C1CCC2c1ccno1 (some centres not stated) |  | 93 | 150 |  | 21 | 
6 | C[C@]12CCC(=O)C=C1CCC1C2CC[C@@]2(C)C1CC[C@@H]2c1cnc[nH]1 (some centres not stated) | 58 |  |  | 79 |  | 
7 | C[C@]12CCC(O)CC1=CCC1C2CC[C@]2(C)C(c3ccnn3-c3ccccc3)=CCC12 (some centres not stated) |  |  | 150 |  | 11 | Not Active
8 | C[C@]12CCC3C(CC=C4CC(O)CC[C@@]43C)C1CCC2c1ccn[nH]1 (some centres not stated) |  | 92 | 150 |  | 20 | 
9 | C[C@]12CC[C@H](O)CC1=CC[C@@H]1[C@@H]2CC[C@]2(C)C(c3ccn[nH]3)=CC[C@@H]12 | 42 |  |  | 28 |  | 
10 | C[C@]12CC[C@H]3[C@@H](CC=C4C[C@@H](O)CC[C@@]43C)[C@@H]1CC[C@@H]2c1cnc[nH]1 | 66 |  |  | 91 |  | 
11 | C[C@]12CC[C@H](O)CC1=CC[C@@H]1[C@@H]2CC[C@@]2(C)[C@H]1CC1O[C@]12c1cnc[nH]1 (some centres not stated) | 430 |  |  |  |  | 
12 | C[C@]12CC[C@H](O)CC1=CC[C@@H]1[C@@H]2CC[C@]2(C)C(c3ccno3)=CC[C@@H]12 | 108 |  |  | 84 |  | 
13 | C[C@]12CC[C@H](O)CC1=CC[C@@H]1[C@@H]2CC[C@]2(C)C(c3ncc[nH]3)=CC[C@@H]12 | 21 | 65 |  |  |  | 
14 | CC(=O)O[C@H]1CC[C@@]2(C)C(=CC[C@H]3[C@@H]4CC[C@H](C5=CNC(C(C)=O)N5)[C@@]4(C)CC[C@@H]32)C1 (some centres not stated) | 100 |  |  | 5460 |  | 
15 | C[C@]12CC[C@H](O)CC1=CC[C@@H]1[C@@H]2CC[C@]2(C)C(c3c[nH]cn3)=CC[C@@H]12 | 24 |  |  | 49 |  | 
16 | CC(=O)O[C@H]1CC[C@@]2(C)C(=CC[C@H]3[C@@H]4CC[C@H](c5c[nH]cn5)[C@@]4(C)CC[C@@H]32)C1 | 199 | 55 |  |  |  | 
17 | Cc1ncc([C@H]2CC[C@H]3[C@@H]4CC=C5C[C@@H](O)CC[C@]5(C)[C@H]4CC[C@]23C)[nH]1 |  |  |  | 4810 | 26 | 
18 | CC(=O)O[C@H]1CC[C@@]2(C)C(=CC[C@@H]3[C@@H]2CC[C@]2(C)C(c4cnc[nH]4)=CC[C@@H]32)C1 |  | 92 |  |  |  | 
19 | C[C@]12CCC(=O)C=C1CCC1C2CC[C@@]2(C)C1CC[C@]2(O)c1c[nH]cn1 (some centres not stated) | 1200 |  |  |  |  | 
20 | C[C@]12CCC(=O)C=C1CCC1C2CC[C@]2(C)C(c3cnc[nH]3)=CCC12 (some centres not stated) | 50 |  |  | 14 |  | 
21 | Cn1ccc(C2=CCC3C4CC=C5CC(O)CC[C@]5(C)C4CC[C@]23C)n1 (some centres not stated) |  |  | 150 |  | 25 | Not Active
22 | Cn1nccc1C1=CCC2C3CC=C4CC(O)CC[C@]4(C)C3CC[C@]12C (some centres not stated) |  |  | 150 |  | 12 | Not Active
23 | Cc1nc(C2CCC3C4CC=C5CC(O)CC[C@]5(C)C4CC[C@]23C)co1 (some centres not stated) |  |  | 400 |  | 21 | Not Active
24 | C[C@]12CCC3C(CC=C4CC(O)CC[C@@]43C)C1CCC2c1ncc[nH]1 (some centres not stated) |  | 19 | 400 |  | 24 | 
25 | C[C@]12CCC(O)CC1=CCC1C2CC[C@@]2(C)C1CC[C@@H]2c1c[nH]c(-c2ccccc2)n1 (some centres not stated) |  |  | 400 |  | 21 | Not Active
26 | C[C@]12CCC(=O)C=C1CCC1C2CC[C@]2(C)C(c3ccno3)=CCC12 (some centres not stated) | 39 |  |  | 32 |  | 
27 | CC(=O)N1CCN(c2ccc(OC[C@H]3CO[C@](Cn4ccnc4)(c4ccc(Cl)cc4Cl)O3)cc2)CC1 [KETOCONAZOLE] |  |  |  | 1070 |  | 
